Measured values from different studies.
Compare with care: the assays were run in different laboratories.
Target: Serine/threonine-protein kinase MARK1 (MARK1, Homo sapiens, UniProt Q9P0L2)

Structure (SMILES) | read-out | action | technique | tested at | endpoint | value
COc1cc2ncnc(Nc3ccc(Oc4ccccc4)cc3C)c2cc1OC | enzyme activity | inhibitor |  | 1 µM | inhibition | 8%
CSc1nc(C)c(-c2ccnc(Nc3ccc(N4CCOCC4)cc3)c2)[nH]1 | enzyme activity | inhibitor |  | 10 µM | inhibition | 20.1%
COc1cc(/C=C/C(=O)CC(=O)/C=C/c2ccc(O)c(OC)c2)ccc1O | enzyme activity | inhibitor |  | 1 µM | activity vs control | 79%
CCCCN(CCCC)C(=O)CN1C[C@@H](c2cc(OC)c3c(c2)OCO3)[C@H](C(=O)O)[C@H]1CC(C)(C)CCC | cell-free assay |  | competition with immobilised ligand | 1 µM | remaining binding | 88.7%
O=C(NCCCNc1nc(Nc2cccc(CN3CCOCC3)c2)ncc1C1CC1)C1CCC1 | enzyme activity | inhibitor | radiometric | 1 µM | remaining activity | -5%
Cc1cc(C)c(-n2ccn3nc(-c4cccnc4)cc23)cc1NC(=O)c1cc(C#N)cc(S(F)(F)(F)(F)F)c1 | cell-free assay |  | competition with immobilised ligand | 0.1 µM | remaining binding | 96.7%
CCN(CC)CCNC(=O)c1c(C)[nH]c(/C=C2\C(=O)Nc3ccc(F)cc32)c1C | enzyme activity | inhibitor |  | 0.3 µM | inhibition | 50%
Nc1ncnc2occ(-c3ccc(NC(=O)Nc4cc(C(F)(F)F)ccc4F)cc3)c12 | cell-free assay | inhibitor |  | 20 µM | remaining signal | 34%
CS(=O)(=O)N1CCCC(NC(=O)[C@H](CCC2CCCCC2)NC(=O)c2ccc(CNc3ncnc4c3nnn4-c3ccccc3)cc2)C1 (some centres unmarked) | cell-free assay |  | competition with immobilised ligand | 0.1 µM | remaining binding | 74%
Cc1nn(CC(F)(F)F)cc1Nc1ncc(C2CC2)c(NCCc2c[nH]cn2)n1 | enzyme activity | inhibitor | radiometric | 1 µM | remaining activity | 71%
CC(=O)C1=C(C)N(c2cccc(C(F)(F)F)c2)C(=O)N[C@@H]1c1ccc(C#N)nc1 | cell-free assay |  | competition with immobilised ligand | 1 µM | remaining binding | 100%
CS(=O)(=O)CCNCc1ccc(-c2ccc3ncnc(Nc4ccc(OCc5cccc(F)c5)c(Cl)c4)c3c2)o1 | cell-free assay |  |  | 0.5 µM | remaining signal | 149%
NS(=O)(=O)c1ccc(CNc2nc(Nc3cccc(NC(=O)N4CCCC4)c3)ncc2C2CC2)cc1 | enzyme activity | inhibitor | radiometric | 1 µM | remaining activity | 94%
FC(F)(F)Oc1cccc(-c2cnc3ccc(-c4ccncc4)nn23)c1 | enzyme activity | inhibitor | radiometric | 5 µM | activity vs control | 95%
Cc1ccc(NC(=O)c2ccc(C)c(C(F)(F)F)c2)cc1C#Cc1nn(C2CCC(O)CC2)c2ncnc(N)c12 (centres unmarked) | cell-free assay |  |  | 10 µM | remaining signal | 94%
COc1cc2c(N3CCN(C(=O)Nc4ccc(OC(C)C)cc4)CC3)ncnc2cc1OCCCN1CCCCC1 | cell-free assay |  |  | 0.5 µM | remaining signal | 89.9%

Structure (SMILES) | read-out | action | technique | tested at | endpoint | value
Brc1cnc(Nc2cccc(CN3CCOCC3)c2)nc1NCCc1c[nH]cn1 | enzyme activity | inhibitor | radiometric | 1 µM | remaining activity | -3%
C[C@H](c1ccnc(Nc2nc3ccc(-c4cc(N(C)C)ncn4)cc3[nH]2)c1)N1CCN(C(=O)CC(F)(F)F)CC1 | cell-free assay |  | competition with immobilised ligand | 0.1 µM | remaining binding | 100%
COc1cc2ncnc(Nc3ccc(F)c(Cl)c3)c2cc1OCCCN1CCOCC1 | cell-free assay |  |  | 0.5 µM | remaining signal | 116%
Cc1nn(CC(F)(F)F)cc1Nc1ncc(Br)c(NCCc2cnc[nH]2)n1 | enzyme activity | inhibitor | radiometric | 1 µM | remaining activity | 49%
CSc1cccnc1N1CCN(Cc2nc3ccccc3[nH]2)CC1 | cell-free assay |  | competition with immobilised ligand | 1 µM | remaining binding | 100%
C#Cc1cccc(Nc2ncnc3cc(OCCOC)c(OCCOC)cc23)c1 | cell-free assay |  |  | 0.5 µM | remaining signal | 130%
CC1=C(C#N)C(c2ccc3c(c2)c(NC(=O)c2ccccc2C)nn3C)C(C#N)=C(C)N1 | cell-free assay |  | competition with immobilised ligand | 1 µM | remaining binding | 100%
CN(C)c1nccc(-c2cnn3ncccc23)n1 | binding |  |  | 1 µM | remaining binding | 96%
Cc1ccc(Nc2nccc(N(C)c3ccc4c(C)n(C)nc4c3)n2)cc1S(N)(=O)=O | enzyme activity | inhibitor |  | 10 µM | inhibition | 26%
Cc1sc(C(=O)NC2COC2)cc1-n1cc(NC(=O)Nc2c(F)cccc2Cl)cn1 | enzyme activity | inhibitor |  | 10 µM | remaining activity | 95.3%
O=C(NCCCNc1ccnc(Nc2cccc(NC(=O)N3CCCC3)c2)n1)C1CCC1 | enzyme activity | inhibitor | radiometric | 1 µM | remaining activity | 72%
CCCS(=O)(=O)Nc1ccc(F)c(C(=O)c2c[nH]c3ncc(-c4ccc(Cl)cc4)cc23)c1F | enzyme activity | inhibitor |  | 1 µM | inhibition | < 10%
NS(=O)(=O)c1ccc(CNc2nc(Nc3cccc(NC(=O)N4CCCC4)c3)ncc2Br)cc1 | enzyme activity | inhibitor | radiometric | 1 µM | remaining activity | 57%
CCC(=O)N[C@H]1CC[C@@H](C(=O)N(C)c2ccc(-c3nc4ccccc4o3)cc2)C1 | cell-free assay |  | competition with immobilised ligand | 1 µM | remaining binding | 100%
CNC(=O)c1cc(Oc2ccc(NC(=O)Nc3ccc(Cl)c(C(F)(F)F)c3)cc2)ccn1 | enzyme activity | inhibitor |  | 0.3 µM | inhibition | 9%
Cc1nn(CC(F)(F)F)cc1Nc1nccc(NCc2ccc(S(N)(=O)=O)cc2)n1 | enzyme activity | inhibitor | radiometric | 1 µM | remaining activity | 107%
